Measurements from ChEMBL document CHEMBL4219113, “Pyridazine and pyridazinone derivatives as potent and selective factor XIa inhibitors” (Bioorg Med Chem Lett, 2018).
pKi: −log10 of the molar value.

How the values were obtained:
[1] = Half life in human liver microsomes pretreated for 5 mins followed by NADPH addition by UV-LC/MS analysis; assay type: ADME, microsome
[2] = biological target: Urokinase-type plasminogen activator (Homo sapiens, UniProt P00749); experiment: Inhibition of human urokinase
[3] = biological target: Plasminogen (Homo sapiens, UniProt P00747); experiment: Inhibition of human plasmin
[4] = biological target: Trypsin (Homo sapiens, UniProt P07477+P07478+P35030); experiment: Inhibition of human trypsin; assay type: protein assay
[5] = Clearance in dog at 0.2 to 0.5 mg/kg, po or 0.2 to 0.4 mg/kg, iv administered as cassette dose; assay type: ADME, organism-based, Canis lupus familiaris; settings: in vivo
How it was run: (§1)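 Dogs received cassette dosing at 0.2–0.5 mg/kg orally and 0.2–0.4 mg/kg intravenously. The iv vehicle was 10% DMAC, 10% EtOH, 10% PG and 70% water. The oral vehicle was 10% EtOH, 70% PEG400 and 20% TPGS.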

[6] = Oral bioavailability in dog at 0.2 to 0.5 mg/kg; assay type: ADME, organism-based, Canis lupus familiaris; settings: in vivo; how it was run: as §1
[7] = Volume of distribution at steady state in dog at 0.2 to 0.5 mg/kg, po or 0.2 to 0.4 mg/kg, iv administered as cassette dose; assay type: ADME, organism-based, Canis lupus familiaris; settings: in vivo, read-out: Vdss; how it was run: as §1
[8] = tested on: Plasma; experiment: Anticoagulant activity in human plasma assessed as increase in activated partial thromboplastin time; assay type: functional
How it was run: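 In vitro clotting test in human plasma measuring activated partial thromboplastin time (aPTT). EC1.5x is the concentration that extends aPTT to 1.5-fold.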

[9] = biological target: Prothrombin (Homo sapiens, UniProt P00734); experiment: Inhibition of human thrombin
[10] = biological target: Coagulation factor XI (Homo sapiens, UniProt P03951); experiment: Inhibition of human factor 11a using pyro-Glu-Pro-Arg-pNA as substrate measured after 10 to 120 mins by spectrophotometric method
[11] = biological target: T1, Coagulation factor VII (Homo sapiens, UniProt P08709); experiment: Inhibition of human factor 7a
T1 sequence (P08709 whole entry): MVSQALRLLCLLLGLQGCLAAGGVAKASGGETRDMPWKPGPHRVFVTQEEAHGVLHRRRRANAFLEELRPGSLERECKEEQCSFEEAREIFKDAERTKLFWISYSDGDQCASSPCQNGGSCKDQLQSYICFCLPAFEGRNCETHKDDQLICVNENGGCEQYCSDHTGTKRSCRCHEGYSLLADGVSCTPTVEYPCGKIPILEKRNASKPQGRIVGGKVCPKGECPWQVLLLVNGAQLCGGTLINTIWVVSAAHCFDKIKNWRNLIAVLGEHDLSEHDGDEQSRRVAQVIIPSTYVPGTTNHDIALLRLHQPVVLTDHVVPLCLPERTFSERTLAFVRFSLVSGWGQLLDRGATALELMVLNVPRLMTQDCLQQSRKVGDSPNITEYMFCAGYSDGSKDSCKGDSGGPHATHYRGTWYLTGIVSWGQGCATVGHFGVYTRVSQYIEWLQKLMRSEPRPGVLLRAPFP

[12] = biological target: Tissue-type plasminogen activator (Homo sapiens, UniProt P00750); experiment: Inhibition of human TPA
[13] = biological target: Coagulation factor X (Homo sapiens, UniProt P00742); experiment: Inhibition of human factor 10a
[14] = biological target: Coagulation factor IX (Homo sapiens, UniProt P00740); experiment: Inhibition of human factor 9a
[15] = Half life in dog at 0.2 to 0.5 mg/kg, po or 0.2 to 0.4 mg/kg, iv administered as cassette dose; assay type: ADME, organism-based, Canis lupus familiaris; settings: in vivo; how it was run: as §1
[16] = biological target: Vitamin K-dependent protein C (Homo sapiens, UniProt P04070); experiment: Inhibition of human activated protein C
[17] = biological target: Plasma kallikrein (Homo sapiens, UniProt P03952); experiment: Inhibition of human plasma kallikrein
[18] = Inhibition of human chymotrypsin
[19] = Oral bioavailability in dog at 0.5 mg/kg; assay type: ADME, organism-based, Canis lupus familiaris; settings: in vivo; how it was run: as §1

Sequence of Coagulation factor XI (P03951 19-387 limits assumed): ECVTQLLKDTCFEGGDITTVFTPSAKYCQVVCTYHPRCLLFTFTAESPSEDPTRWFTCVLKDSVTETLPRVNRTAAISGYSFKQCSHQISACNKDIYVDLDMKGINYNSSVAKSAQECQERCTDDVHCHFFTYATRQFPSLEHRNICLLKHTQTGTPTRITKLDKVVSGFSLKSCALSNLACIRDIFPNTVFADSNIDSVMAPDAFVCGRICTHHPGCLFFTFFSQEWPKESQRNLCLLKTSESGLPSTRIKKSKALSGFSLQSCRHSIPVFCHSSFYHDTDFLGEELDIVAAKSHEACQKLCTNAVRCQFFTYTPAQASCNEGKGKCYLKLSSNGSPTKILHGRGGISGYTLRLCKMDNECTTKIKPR
Sequence of Coagulation factor XI (P03951 388-625 limits assumed): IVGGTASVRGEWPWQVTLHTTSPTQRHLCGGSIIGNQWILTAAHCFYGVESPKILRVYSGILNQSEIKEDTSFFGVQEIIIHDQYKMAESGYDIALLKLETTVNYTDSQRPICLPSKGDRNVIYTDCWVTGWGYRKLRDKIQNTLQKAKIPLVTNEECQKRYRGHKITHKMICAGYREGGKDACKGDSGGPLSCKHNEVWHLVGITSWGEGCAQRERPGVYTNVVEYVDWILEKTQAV
Sequence of Coagulation factor IX (P00740 47-191 limits assumed): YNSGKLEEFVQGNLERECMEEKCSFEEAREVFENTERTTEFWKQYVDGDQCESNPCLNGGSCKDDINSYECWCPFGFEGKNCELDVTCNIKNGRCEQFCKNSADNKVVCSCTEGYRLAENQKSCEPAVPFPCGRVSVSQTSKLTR
Sequence of Coagulation factor IX (P00740 227-461 limits assumed): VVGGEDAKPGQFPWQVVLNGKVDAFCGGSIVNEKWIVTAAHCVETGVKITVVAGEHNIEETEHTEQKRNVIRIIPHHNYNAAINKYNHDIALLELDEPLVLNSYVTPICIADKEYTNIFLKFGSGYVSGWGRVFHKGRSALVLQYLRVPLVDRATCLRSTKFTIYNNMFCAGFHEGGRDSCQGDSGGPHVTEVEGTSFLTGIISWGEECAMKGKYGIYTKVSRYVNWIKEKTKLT
Sequence of Vitamin K-dependent protein C (P04070 43-197 limits assumed): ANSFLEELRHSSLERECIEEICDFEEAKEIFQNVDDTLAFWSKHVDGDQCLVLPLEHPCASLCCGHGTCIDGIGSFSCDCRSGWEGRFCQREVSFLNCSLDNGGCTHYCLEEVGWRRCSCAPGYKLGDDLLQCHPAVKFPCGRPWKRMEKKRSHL
Sequence of Vitamin K-dependent protein C (P04070 212-461 limits assumed): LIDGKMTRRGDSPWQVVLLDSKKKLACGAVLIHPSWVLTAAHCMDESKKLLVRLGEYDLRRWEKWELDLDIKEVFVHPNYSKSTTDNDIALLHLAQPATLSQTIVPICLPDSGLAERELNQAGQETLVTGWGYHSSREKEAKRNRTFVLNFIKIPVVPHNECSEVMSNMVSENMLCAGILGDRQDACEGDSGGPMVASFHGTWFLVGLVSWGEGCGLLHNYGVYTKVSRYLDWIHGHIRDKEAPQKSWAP
Sequence of Tissue-type plasminogen activator (P00750 whole entry): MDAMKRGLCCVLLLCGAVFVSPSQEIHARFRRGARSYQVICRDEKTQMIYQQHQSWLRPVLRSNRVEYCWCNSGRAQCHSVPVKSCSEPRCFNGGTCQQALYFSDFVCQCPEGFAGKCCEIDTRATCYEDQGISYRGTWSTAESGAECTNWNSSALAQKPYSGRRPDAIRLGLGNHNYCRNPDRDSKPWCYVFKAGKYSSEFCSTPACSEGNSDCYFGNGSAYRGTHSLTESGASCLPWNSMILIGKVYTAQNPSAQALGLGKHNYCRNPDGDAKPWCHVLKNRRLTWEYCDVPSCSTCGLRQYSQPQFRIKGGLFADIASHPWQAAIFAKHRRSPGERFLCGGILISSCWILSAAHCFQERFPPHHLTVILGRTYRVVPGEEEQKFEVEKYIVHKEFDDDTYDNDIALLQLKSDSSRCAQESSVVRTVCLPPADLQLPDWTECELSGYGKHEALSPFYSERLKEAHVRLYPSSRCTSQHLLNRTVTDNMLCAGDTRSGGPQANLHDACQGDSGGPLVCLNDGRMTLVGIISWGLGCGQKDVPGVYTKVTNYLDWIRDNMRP
Sequence of Plasma kallikrein (P03952 20-390 limits assumed): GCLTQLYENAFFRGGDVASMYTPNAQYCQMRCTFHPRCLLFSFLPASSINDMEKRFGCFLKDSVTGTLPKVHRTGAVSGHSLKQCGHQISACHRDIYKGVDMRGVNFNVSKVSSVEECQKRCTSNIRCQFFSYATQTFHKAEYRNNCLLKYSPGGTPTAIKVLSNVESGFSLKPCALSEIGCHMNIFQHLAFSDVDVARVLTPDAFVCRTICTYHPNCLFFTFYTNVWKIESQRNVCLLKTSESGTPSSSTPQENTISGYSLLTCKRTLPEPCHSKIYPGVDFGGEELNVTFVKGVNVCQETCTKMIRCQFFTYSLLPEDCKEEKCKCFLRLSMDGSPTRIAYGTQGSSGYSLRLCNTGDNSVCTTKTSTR
Sequence of Plasma kallikrein (P03952 391-638 limits assumed): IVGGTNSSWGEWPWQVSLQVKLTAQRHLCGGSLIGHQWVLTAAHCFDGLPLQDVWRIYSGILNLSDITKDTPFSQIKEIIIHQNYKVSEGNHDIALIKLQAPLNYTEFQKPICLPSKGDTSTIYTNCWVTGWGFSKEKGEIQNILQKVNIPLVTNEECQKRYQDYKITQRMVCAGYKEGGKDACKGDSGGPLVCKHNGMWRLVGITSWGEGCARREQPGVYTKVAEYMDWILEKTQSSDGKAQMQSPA
Sequence of Coagulation factor X (P00742 41-179 limits assumed): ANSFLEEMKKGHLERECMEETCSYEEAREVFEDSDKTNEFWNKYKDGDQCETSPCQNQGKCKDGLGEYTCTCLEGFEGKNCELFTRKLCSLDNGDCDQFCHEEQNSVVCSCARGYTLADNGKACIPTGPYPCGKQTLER
Sequence of Coagulation factor X (P00742 235-488 limits assumed): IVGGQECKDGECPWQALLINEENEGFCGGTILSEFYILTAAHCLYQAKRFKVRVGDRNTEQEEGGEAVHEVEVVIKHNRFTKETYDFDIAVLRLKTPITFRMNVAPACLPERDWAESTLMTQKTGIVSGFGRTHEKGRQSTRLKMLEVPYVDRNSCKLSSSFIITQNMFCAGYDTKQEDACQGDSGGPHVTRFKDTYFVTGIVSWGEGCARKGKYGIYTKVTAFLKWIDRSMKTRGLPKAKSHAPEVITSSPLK
Sequence of Plasminogen (P00747 97-580 limits assumed): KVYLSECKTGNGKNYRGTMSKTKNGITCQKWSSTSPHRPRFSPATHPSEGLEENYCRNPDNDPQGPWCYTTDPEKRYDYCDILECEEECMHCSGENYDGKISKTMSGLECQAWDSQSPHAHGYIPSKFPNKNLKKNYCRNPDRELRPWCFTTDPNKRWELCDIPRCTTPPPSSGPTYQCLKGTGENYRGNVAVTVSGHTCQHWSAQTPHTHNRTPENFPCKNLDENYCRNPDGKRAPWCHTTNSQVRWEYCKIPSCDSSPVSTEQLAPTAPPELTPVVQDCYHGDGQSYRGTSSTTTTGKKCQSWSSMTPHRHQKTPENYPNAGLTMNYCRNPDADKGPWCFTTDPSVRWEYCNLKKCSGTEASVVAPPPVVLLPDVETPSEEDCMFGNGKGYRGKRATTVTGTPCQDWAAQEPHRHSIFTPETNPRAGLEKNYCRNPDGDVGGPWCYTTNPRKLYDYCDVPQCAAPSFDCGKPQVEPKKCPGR
Sequence of Plasminogen (P00747 581-810 limits assumed): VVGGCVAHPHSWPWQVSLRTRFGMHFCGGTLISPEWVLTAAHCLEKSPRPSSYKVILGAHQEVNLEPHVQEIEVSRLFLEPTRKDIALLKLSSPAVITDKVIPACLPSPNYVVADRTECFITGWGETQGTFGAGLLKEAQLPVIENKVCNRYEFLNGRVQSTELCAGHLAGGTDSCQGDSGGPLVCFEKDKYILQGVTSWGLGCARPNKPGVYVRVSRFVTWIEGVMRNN

Structure (SMILES)	half-life [1] [min]	clearance [5] [mL/min/kg]	bioavailability [6] [%]	Vd [7] [L/kg]	EC1.5 [8] [µM]	pKi [10]	half-life [15] [min]	also measured
COC(=O)Nc1ccc(-c2cc([C@H](Cc3ccccc3)NC(=O)/C=C/c3cc(Cl)ccc3-n3cnnn3)nnc2Cl)cc1	8.6	6.3	16	2.3	9.3	8.02	426	pKi [2]: < 4.53; pKi [3]: 4.12; Ki [4]: > 6220 nM; pKi [9]: < 4.88; pKi [11]: < 4.88; pKi [12]: 5.00; pKi [13]: 6.70; pKi [14]: < 4.13; pKi [16]: < 4.19; pKi [17]: < 5.22; pKi [18]: < 4.57
COC(=O)Nc1ccc(-c2cc([C@H](Cc3ccccc3)NC(=O)/C=C/c3cc(Cl)ccc3-n3cnnn3)nnc2C)cc1	5.1	9.2	14	1.2	11	8.00	120	pKi [2]: < 4.53; pKi [3]: < 4.27; Ki [4]: > 6220 nM; pKi [9]: < 4.88; pKi [11]: < 4.88; pKi [12]: < 4.83; pKi [13]: < 5.52; pKi [14]: 4.41; pKi [16]: < 4.19; pKi [17]: 5.86; pKi [18]: < 4.57
COC(=O)Nc1ccc(-c2cc([C@H](CC(=O)N3CCN(C)CC3)NC(=O)/C=C/c3cc(Cl)ccc3-n3cnnn3)c(Cl)nn2)cc1	–	–	–	–	0.9	8.40	–	–
COC(=O)Nc1ccc(-c2cc([C@H](Cc3ccccc3)NC(=O)/C=C/c3cc(Cl)ccc3-n3cnnn3)n[nH]c2=O)cc1	–	–	–	–	11	8.00	–	–
COC(=O)Nc1ccc(-c2nc([C@H](Cc3ccccc3)NC(=O)/C=C/c3cc(Cl)ccc3-n3cnnn3)[nH]c2Cl)cc1	–	–	–	–	5.3	–	–	–
COC(=O)Nc1ccc(-c2cc([C@H](CC(=O)N3CC[C@@H](O)C3)NC(=O)/C=C/c3cc(Cl)ccc3-n3cnnn3)c(Cl)nn2)cc1	36	24.7	< 3	1.2	1.6	8.18	54	–
COC(=O)Nc1ccc(-c2cc([C@H](CC(=O)N3CC[C@@H](O)C3)NC(=O)/C=C/c3cc(Cl)ccc3-n3cnnn3)nnc2Cl)cc1	–	–	–	–	7.5	7.59	–	–
COC(=O)Nc1ccc(-c2cc([C@H](C[C@@H]3CCCN(C(C)=O)C3)NC(=O)/C=C/c3cc(Cl)ccc3-n3cnnn3)nnc2Cl)cc1	–	–	–	–	8.8	7.05	–	–
COC(=O)Nc1ccc(-c2cc([C@H](Cc3ccc(F)cc3)NC(=O)/C=C/c3cc(Cl)ccc3-n3cnnn3)nnc2Cl)cc1	20	5.1	12	1.5	22	8.03	402	–
COC(=O)Nc1ccc(-c2cc([C@H](Cc3ccncc3)NC(=O)/C=C/c3cc(Cl)ccc3-n3cnnn3)nnc2Cl)cc1	2.8	–	–	–	6.2	7.92	–	–
CNC(=O)c1nnc([C@H](Cc2ccccc2)NC(=O)/C=C/c2cc(Cl)ccc2-n2cnnn2)cc1-c1ccc(NC(=O)OC)cc1	–	–	–	–	45	7.51	–	–
COC(=O)Nc1ccc(-c2cc([C@H](Cc3ccccc3)NC(=O)/C=C/c3cc(Cl)ccc3-n3cnnn3)nnc2OC)cc1	–	–	–	–	50	7.44	–	–
COC(=O)Nc1ccc(-c2cc([C@H](Cc3ccccc3)NC(=O)/C=C/c3cc(Cl)ccc3-n3cnnn3)cnn2)cc1	9.6	18.2	< 3	1.4	3.5	8.39	66	–
COC(=O)Nc1ccc(-c2cc([C@H](Cc3ccccc3)NC(=O)/C=C/c3cc(Cl)ccc3-n3cnnn3)c(Cl)nn2)cc1	31	15.5	< 3	2.1	2.2	8.72	108	pKi [2]: 4.88; pKi [3]: 5.35; Ki [4]: 3730 nM; pKi [9]: 4.97; pKi [11]: 5.48; pKi [12]: 6.00; pKi [13]: 5.71; pKi [14]: 4.66; pKi [16]: 4.79; pKi [17]: 6.72; pKi [18]: 4.53
COC(=O)Nc1ccc(-c2cc([C@H](Cc3ccccc3)NC(=O)/C=C/c3cc(Cl)ccc3-n3cnnn3)nnc2C(=O)O)cc1	–	–	–	–	32	7.96	–	–
COC(=O)Nc1ccc(-c2ccnc([C@H](Cc3ccccc3)NC(=O)/C=C/c3cc(Cl)ccc3-n3cnnn3)c2)cc1	–	–	–	–	>40	–	–	bioavailability [19]: 34%
COC(=O)Nc1ccc(-c2cc([C@H](Cc3ccccc3)NC(=O)/C=C/c3cc(Cl)ccc3-n3cnnn3)c(=O)[nH]n2)cc1	–	–	–	–	19	7.66	–	–
COC(=O)Nc1ccc(-c2cc([C@H](Cc3ccccc3)NC(=O)/C=C/c3cc(Cl)ccc3-n3cnnn3)c(C)nn2)cc1	–	–	–	–	14	8.21	–	–
COC(=O)Nc1ccc(-c2cnnc([C@H](Cc3ccccc3)NC(=O)/C=C/c3cc(Cl)ccc3-n3cnnn3)c2)cc1	9.1	8.9	18	1.3	14	8.15	108	pKi [2]: < 4.53; pKi [3]: 4.42; Ki [4]: > 6220 nM; pKi [9]: < 4.88; pKi [11]: < 4.88; pKi [12]: < 4.83; pKi [13]: 6.08; pKi [16]: 4.17; pKi [17]: 6.57; pKi [18]: 4.92
COC(=O)Nc1ccc(-c2cc([C@H](Cc3cccc(F)c3)NC(=O)/C=C/c3cc(Cl)ccc3-n3cnnn3)nnc2Cl)cc1	12	–	–	–	17	8.00	–	–
